# A selection: hits, their analogues and other compounds. The true share with any hit is near 1.5%.
# UCH37 inh – inhibitors of human UCH37 deubiquitinase, primary screen, biochemical, Ub-AMC cleavage, fluorescence; Ubiquitin carboxyl-terminal hydrolase isozyme L5 (Homo sapiens), Q9Y5K5; purified proteasome/UCH37; inhibition, % (test concentration not listed); actives 0.33% (n = 330,000); AID 588478, 2011;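 active means mean inhibition over replicate wells above about 20%, limit read from the data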
#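 System: Proteasome-associated human UCH37 deubiquitinase; Input: 0.15 nM proteasome in added enzyme buffer; Also added: Ub-AMC substrate from 1 µM stock; Incubation: 30 min compound-proteasome preincubation then 25 min substrate reaction, room temperature; Detection: fluorescence, ex 355 nm, em 460 nm; Read-out: % inhibition of Ub-AMC cleavage fluorescence; Benchmarks: no-proteasome and no-compound wells.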
# Apaf-1 inh – inhibitors of human Apaf-1 apoptosome, primary screen, biochemical, DEVD-Rh110 fluorescence, uHTS; Apoptotic protease-activating factor 1 (Homo sapiens), O14727; reconstituted apoptosome caspase-3 activity; inhibition, % at 20 µM; actives 0.71% (n = 330,000); AID 489030, 2010; active means inhibition of at least 40% at 20 µM
#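 Assay system – apoptosome proteins · Medium – Hepes buffer, pH 7.5 · Also added – cytochrome c with DEVD-Rh110 · Timing – 30 min compound preincubation, 50 min activation, room temperature · Detection – Rh110 fluorescence, excitation 480 nm, emission 540 nm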
# UBC13 polyUb – UBC13 polyubiquitin chain formation inhibitors, primary screen, biochemical, TR-FRET, uHTS; inhibition, % at 20 µM; AID 485273, 2010; Ubiquitin-conjugating enzyme E2 N (Homo sapiens), P61088; actives 0.47% (n = 330,000); in the data active means inhibition above about 45%, passing the limit was not always enough; inconclusive means no clear call, values can overlap the other calls
# Target sequence (P61088 whole entry, looked up): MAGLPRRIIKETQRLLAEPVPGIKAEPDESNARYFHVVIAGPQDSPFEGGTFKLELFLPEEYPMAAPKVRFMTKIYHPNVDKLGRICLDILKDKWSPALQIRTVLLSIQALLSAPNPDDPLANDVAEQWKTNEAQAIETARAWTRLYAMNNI
# PREPL inh – PREPL enzyme inhibitors, primary screen, biochemical, fluorescence polarization; inhibition, % at 5.96 µM; AID 2751, 2010; recombinant PREPL, fluorescence polarization activity-based probe; actives 0.68% (n = 320,000); in the data active means inhibition above about 43%
# Numbers stand for hits; - = inactive; ? = inconclusive; . = no result shown.
SMILES,UCH37 inh,Apaf-1 inh,UBC13 polyUb,PREPL inh
Oc1ccc(Br)cc1CNc1cnc2ccccc2c1,-,-,-,-
CSc1ccc(C=Nn2c(Cc3ccc(Br)cc3)n[nH]c2=S)cc1,-,.,.,.
CCCCCCCCCC(=O)O,-,-,-,-
CCOC(=O)/C(C#N)=C1/C=CN(c2ccccc2)C=N1,20.8,-,-,-
C#CCOCCOCCOCCNc1nc(N2CCN(C(=O)CCCCCCCCCCNC(=O)[C@H]([C@@H](C)CC)n3cc(CCCCCN)nn3)CC2)nc(N2CCN(C(=O)CCCCCCCCCCNC(=O)[C@@H]([C@H](C)CC)n3cc(CCCCCN)nn3)CC2)n1,.,78.1,122.6,59.4
CN(C)/C=C/C(=O)c1ccc(-n2cccc2)cc1,22,-,-,-
O=C(/C=C/c1ccccc1)NNC1=NS(=O)(=O)c2ccccc21,22.5,-,-,-
CCn1cnc2cc(NCc3ccc(N(C)C)cc3)ccc21,-,-,-,-
CCc1ccc2nc(N(CCCN(C)C)C(=O)c3ccc(S(=O)(=O)N(C)C4CCCCC4)cc3)sc2c1,-,54,48,-
Oc1ccccc1NCC(O)Cn1ccc2ccccc21 (stereo not drawn),-,-,-,45
CCCC[C@H](CC(=O)c1ccccc1)[C@@H](OC(C)=O)C(=O)Oc1c(C(C)C)cccc1C(C)C,25,-,-,-
NC(=NCc1ccc2c(c1)OCO2)NC(=O)c1ccccc1,24,-,-,.
NC(=O)SCC(=NS(=O)(=O)c1ccccc1)Nc1ccccc1,-,.,.,.
CC(CC(=O)Nc1ccc2c(c1)OCCO2)=NNC(=O)c1ccccc1F,-,.,.,.
CCn1c(N)c(C(=O)NCC2CCCO2)sc1=S (stereo not drawn),-,-,-,-
Nc1nc2ccccc2n1N=Cc1ccc2c(c1)OCO2,-,.,.,.
C#CCOCCOCCOCCNc1nc(N2CCN(C(=O)CCCCCCCCCCNC(=O)[C@H]([C@@H](C)CC)n3cc(CCCCN=C(N)N)nn3)CC2)nc(N2CCN(C(=O)CCCCCCCCCCNC(=O)[C@H]([C@@H](C)CC)n3cc(CCCCN=C(N)N)nn3)CC2)n1,.,41.3,126.4,67.8
O=C(CCN1C(=O)/C(=C\c2cccs2)SC1=S)Nc1ccc(C(=O)O)cc1,-,-,-,-
CC(=NN=c1sc2ccccc2n1C)c1ccc(N2CCOCC2)cc1,-,.,.,.
COc1cc(C=NNc2nc3ccccc3s2)cc([N+](=O)[O-])c1O,22,.,.,.
CCC1(C)NC(=O)N(N=Cc2ccc(C)s2)C1=O (stereo not drawn),-,.,.,.
O=C(O)COc1ccc(C=NNC(=O)COc2nsnc2N2CCOCC2)cc1,-,.,.,.
N#Cc1c(N(CCO)CCO)nc(N)c2c(N)nc3c(c12)CC(=O)N3CC1CCCO1 (stereo not drawn),-,98,-,-
COc1cc(NC(=O)CN2CCCCC2)c(C)cc1[N+](=O)[O-],-,-,-,-
CCOC(=O)c1ccccc1NC(=O)c1c(O)c2ccccc2n(CC)c1=O,-,-,-,-
SMILES,UCH37 inh,Apaf-1 inh,UBC13 polyUb,PREPL inh
CC(C)(C)C(C(=O)Oc1ccccc1)c1ccccc1 (stereo not drawn),24,-,-,-
COC(=O)c1[nH]c(=O)c2ccccc2c1O,-,91.1,-,-
CCOC(=O)c1c2c(n(C)c1COC)C(=O)C(=O)c1ccc(Br)cc1-2,.,97,-,-
CN(C)CCNC(=O)C(=O)c1c(-c2ccccc2)cc2ccccn12,-,-,-,-
Cc1ccc2[nH]c3c(N4CCc5ccccc5C4)ncnc3c2c1,.,-,-,46
O=C(CSc1nc2ccccc2o1)NN=Cc1ccco1,-,.,.,.
CN1CCCc2cc(C=O)ccc21,-,-,-,-
O=C(O)CCN1C(=O)/C(=C\c2ccc(-c3nc4ccccc4s3)o2)SC1=S,92,-,-,-
O=C1C2C3C=CC(C3)C2C(=O)N1CNc1ccc(O)cc1 (stereo not drawn),.,94,-,-
CC(=O)c1sc(NN=Cc2ccc(N(C)C)cc2)nc1C,-,.,.,.
CC[C@H](C)[C@@H](C(=O)NCCCCCCCCCCC(=O)N1CCN(C(=O)OC(C)(C)C)CC1)n1cc(CCCCN=C(NC(=O)OC(C)(C)C)NC(=O)OC(C)(C)C)nn1,.,56.1,70.9,-
CN1CCN(CCCNC(=O)c2ccc(/C=C3/Sc4ccccc4N(Cc4cccc(Cl)c4)C3=O)cc2)CC1,-,.,.,.
COc1ccc(-c2nn3c(-c4ccccc4)nnc3s2)cc1,-,-,-,-
CC(C)(C)OC(=O)CNC(=O)c1nc[nH]c1C(=O)N1CCc2ccccc2C1,31,-,-,-
C#CCOCCOCCOCCNc1nc(N2CCN(C(=O)[C@H](CCCCN)n3cc([C@@H](N)CO)nn3)CC2)nc(N2CCN(C(=O)[C@H](Cc3cc4ccccc4[nH]3)n3cc([C@@H](N)CO)nn3)CC2)n1,-,-,110,-
CC(=O)Cc1nsc(NC(=O)c2ccc(F)cc2)n1,-,-,-,-
C#CCOCCOCCOCCNc1nc(N2CCN(C(=O)C([C@@H](C)CC)n3cc(C(N)COC(=O)C(F)(F)F)nn3)CC2)nc(N2CCN(C(=O)[C@H](CCCCN)n3cc(C(N)[C@H](C)CC)nn3)CC2)n1 (stereo partly drawn),-,-,114,-
N#C/C(=N\Nc1ccc([N+](=O)[O-])cc1)C(=N)N1CCOCC1,.,-,-,-
CCc1nnc(NN=Cc2cccs2)n1N,-,.,.,.

# Screening results: PubChem BioAssay, several laboratories
